Columns and labels:
ShhN/heparin binding = ShhN/heparin binding (Homo sapiens, UniProt Q15465); test: Solid-phase ShhN/heparin binding assay; details: for ShhN/flu-heparin binding IC50 of known compounds: compounds known to bind Shh, heparin binding domains or heparin, Fig. 3B
C3H10T1/2 cells = test: Induction of AP activity in C3H10T1/2 cells by agonists; type: cell-based, murine; details: read-out: EC50 for induction of AP activity, 5 days
Summary of the method: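 C3H10T1/2 murine embryonic fibroblasts are cultured for 24 h, then exposed to varying concentrations of ShhN protein or SAG for 5 days. Alkaline phosphatase induction is read as the activation marker, and EC50 is fitted by non-linear regression. A ShhN dose-response curve is run on every plate as an internal control.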

[1] = tested on: SAG-induced AP activity in C3H10T1/2 cells; test: C3H10T1/2 cell-based assay, inhibition of SAG-induced alkaline phosphatase; parameters: species or system murine; details: for Inhibition of SAG-induced AP: C3H10T1/2 cells, SAG at EC50 (100 nM), 5 days; for Cytotoxicity in C3H10T1/2 cells: inferred from lack of effect in the SAG induction assay
Summary of the method: (§1)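 C3H10T1/2 murine embryonic fibroblasts, stimulated for 5 days with an agonist at its EC50 (human ShhN N-terminal domain, residues 24–197, at 2 μg/ml; or Smoothened agonist SAG at 100 nM), with or without the test compound in dose response. Alkaline phosphatase activity is measured as the marker of pathway activation. IC50 is obtained by non-linear regression.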

ShhN protein = ShhN protein (Homo sapiens, UniProt Q15465); test: Protein thermal shift assay; type: binding; details: ShhN 1–2 μM; compounds 1.56 to 50 μM
Sequence of ShhN protein (Q15465 24-197): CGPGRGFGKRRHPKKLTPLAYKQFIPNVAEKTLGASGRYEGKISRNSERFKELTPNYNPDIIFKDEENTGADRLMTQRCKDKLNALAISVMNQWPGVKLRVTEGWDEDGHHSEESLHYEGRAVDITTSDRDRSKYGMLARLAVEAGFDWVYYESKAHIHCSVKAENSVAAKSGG
Summary of the method: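 Differential scanning fluorimetry uses human ShhN (residues 24–197, 1–2 μM final) mixed with the kit's thermal shift buffer and dye, held on ice, with or without the test compound at 1.56–50 μM. Melt runs at a continuous ramp of […] from 25°C to 97.5°C. ΔTm is the difference in transition midpoint with versus without compound.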

[2] = tested on: SAG-induced Gli1 and Ptch1 mRNA in C3H10T1/2 cells; test: qRT-PCR for Gli1 and Ptch1 in C3H10T1/2 cells, SAG-mediated induction; type: cell-based, mouse; details: 5 days, 50 μM for compounds 4, 21 and 24, 10 μM for robotnikinin
[3] = tested on: ShhN-induced Gli1 and Ptch1 mRNA in C3H10T1/2 cells; test: qRT-PCR for Gli1 and Ptch1 in C3H10T1/2 cells, ShhN-mediated induction; type: cell-based, mouse; details: 5 days; for Decrease of ShhN-mediated induction of Gli1 and Ptch1 compared to ShhN treatment alone: 50 μM compound; for Inhibition of ShhN-induced GLI1 and Ptch1 mRNA: 50 μM for compounds 4, 21 and 24, 10 μM for robotnikinin
[4] = tested on: ShhN-induced AP activity in C3H10T1/2 cells; test: C3H10T1/2 cell-based assay, inhibition of ShhN-induced alkaline phosphatase; parameters: species or system murine; details: dose response, 5 days
Summary of the method: as §1

Sequence of ShhN/heparin binding (Q15465 24-197): as above

Compound: O=C1NC(=S)N(c2ccc(F)cc2)C(=O)C1=Cc1ccco1 [Compound 7, 1-(4-Fluoro-phenyl)-5-furan-2-ylmethylene-2-thioxo-dihydro-pyrimidine-4,6-dione]
- IC50 (ShhN/heparin binding): 17.5 µM

Compound: CNC1CCC(N(Cc2cccc(-c3ccncc3)c2)C(=O)c2sc3ccccc3c2Cl)CC1 (centres unmarked) [SAG]
- EC50 (C3H10T1/2 cells): 0.1 µM

Compound: Cc1cc(N)c2cc(NC(=O)Nc3ccc4nc(C)cc(N)c4c3)ccc2n1 [surfen, Surfen]
- ShhN/flu-heparin binding IC50 of known compounds (ShhN/heparin binding): did not block binding

Compound: CCc1ccc(C2=C/C(=C/c3ccco3)C(=O)O2)cc1 [Compound 4, (3Z)-5-(4-Ethylphenyl)-3-(furan-2-ylmethylidene) furan-2-one]
- Inhibition of SAG-induced AP [1]: not SAG induction of AP
- Cytotoxicity in C3H10T1/2 cells [1]: not cytotoxic
- Tm shift (ΔTm) on binding to ShhN (ShhN protein): 1.58 °C
- Inhibition of SAG-induced GLI1 and Ptch1 mRNA [2]: did not decrease
- Decrease of ShhN-mediated induction of Gli1 and Ptch1 compared to ShhN treatment alone [3]: 6–7 fold
- Inhibition of ShhN-induced GLI1 and Ptch1 mRNA [3]: significantly blocked

Compound: Cc1ccc(C(=O)Nc2ccc(S(=O)(=O)O)c3cc(S(=O)(=O)O)cc(S(=O)(=O)O)c23)cc1NC(=O)c1cccc(NC(=O)Nc2cccc(C(=O)Nc3cc(C(=O)Nc4ccc(S(=O)(=O)O)c5cc(S(=O)(=O)O)cc(S(=O)(=O)O)c45)ccc3C)c2)c1 [Suramin, reference compound]
- Tm shift (ΔTm) on binding to ShhN (ShhN protein): 0.73 °C
- Block of ShhN-mediated AP induction [4]: blocked

Compound: O=C(NCCNC1CCCC1)c1cccs1 [Compound 24, N-[2-(Cyclopentylamino)ethyl] thiophene-2-carboxamide]
- Inhibition of SAG-induced AP [1]: not SAG induction of AP
- Cytotoxicity in C3H10T1/2 cells [1]: not cytotoxic
- Tm shift (ΔTm) on binding to ShhN (ShhN protein): 0.85 °C
- Inhibition of SAG-induced GLI1 and Ptch1 mRNA [2]: did not decrease
- Decrease of ShhN-mediated induction of Gli1 and Ptch1 compared to ShhN treatment alone [3]: 6–7 fold
- Inhibition of ShhN-induced GLI1 and Ptch1 mRNA [3]: significantly blocked

Compound: O=C(C[C@@H]1C/C=C/CCC(=O)O[C@H](c2ccccc2)CNC1=O)NCc1ccc(Cl)cc1 [Robotnikinin, reference compound]
- Inhibition of SAG-induced AP [1]: not SAG-mediated AP induction
- ShhN/flu-heparin binding IC50 of known compounds (ShhN/heparin binding): did not block binding
- Tm shift (ΔTm) on binding to ShhN (ShhN protein): 0.85 °C
- Inhibition of SAG-induced GLI1 and Ptch1 mRNA [2]: did not block
- Block of ShhN-mediated AP induction [4]: able to block ShhN-
- Inhibition of ShhN-induced GLI1 and Ptch1 mRNA [3]: blocked

Reference: paper PMC11486593 (Biochimica et biophysica acta. General subjects, 2024)
